In the library only some 1.5% were active in any assay of this set; here they are far more common.
GalR3 antag = blocks the human galanin receptor 3; O60755; HEK293 GalR3-CNG cAMP membrane potential fluorescence; galR3 body fused to GalR1 C-terminus; inhibition, % at 3 µM; 360,000 tested, 0.44% active;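 active = inhibition above the screen-wide average plus 3 SD, cut at about 13% in these data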;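 note: forskolin and galanin both at EC90 stimulate the cells; cAMP rise reported by CNG channel membrane potential dye signal; 0% = forskolin plus galanin with DMSO and 100% = forskolin alone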
Jurkat NFkB inh = lowers PMA/ionomycin-induced NF-kB signal in Jurkat cells; PMA/ionomycin-induced NF-kB luciferase reporter, luminescence; inhibition, % at 4 µM; 330,000 tested, 0.53% active; in the data active = inhibition above about 50%
GASC-1 inh = blocks human GASC-1 demethylase activity. Q9H3R0. GST-JMJD2C(1-420) H3K9me3 demethylation, DELFIA europium. inhibition, % at 2.35 µM. 330,000 tested, 0.069% active;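 active = more than half of a compound's replicate wells show inhibition beyond 50%, single wells judged on their own value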;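 note: signal counts dimethyl H3K9 product captured on neutravidin plate; 0% = median of DMSO wells and 100% = 0.3 times that DMSO median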
Target sequence (Q9H3R0 1-420 limits assumed): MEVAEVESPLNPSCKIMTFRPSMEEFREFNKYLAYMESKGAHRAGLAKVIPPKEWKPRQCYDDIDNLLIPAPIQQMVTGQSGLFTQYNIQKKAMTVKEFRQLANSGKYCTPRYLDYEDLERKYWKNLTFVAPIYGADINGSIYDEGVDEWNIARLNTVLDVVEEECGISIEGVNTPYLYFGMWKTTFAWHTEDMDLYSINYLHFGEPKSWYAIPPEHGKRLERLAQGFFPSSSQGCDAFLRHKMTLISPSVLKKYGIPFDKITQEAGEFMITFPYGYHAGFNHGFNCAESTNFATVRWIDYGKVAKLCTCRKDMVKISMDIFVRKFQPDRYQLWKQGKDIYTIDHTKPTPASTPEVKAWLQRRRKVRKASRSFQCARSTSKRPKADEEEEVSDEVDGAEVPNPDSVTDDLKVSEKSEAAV
NR2E3 ag-1 = activates human photoreceptor nuclear receptor NR2E3 | Q9Y5X4 | GST-NR2E3/biotin-RetCOR TR-FRET, 1536-well | inhibition of corepressor binding, % at 4.78 µM | 320,000 tested, 0.12% active | AID 2300;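 active = percent inhibition above the cutoff of mean plus 3 SD of all tested compounds, set per screening campaign, cut at about 20% in these data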;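 note: 0% = DMSO wells and 100% = biotin wells as full block of FRET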
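Format: 1536-well format; test system: GST-NR2E3 and biotin-RetCOR proteins; read-out basis: percent inhibition of TR-FRET ratio; timing: 5 h incubation at 4 °C; detection: time-resolved FRET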
697 NFkB inh = lowers PMA/ionomycin-induced NF-kB signal in 697 B cells; 697 B-cell NF-kB luciferase reporter, 16 h; 330,000 tested, 0.33% active; inhibition, % at 4 µM; AID 435022; in the data active = inhibition above about 35%
NR2E3 ag-2 = agonists of human NR2E3 nuclear receptor; Q9Y5X4; inhibition of corepressor binding, % at 3.98 µM; 360,000 tested, 0.35% active; AID 602229; CHO-S Gal4-NCOR/VP16-NR2E3 two-hybrid, luciferase;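 active = inhibition above the mean of all tested compounds plus 3 SD, cut at about 70% in these data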;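 note: 0% = DMSO with NR2E3 transfected cells and 100% = cells lacking NR2E3 construct; higher means lower luciferase signal from less NR2E3 corepressor binding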
NR2E3 ag conf = confirmation of human NR2E3 agonists; shares compounds with NR2E3 ag-2; CHO-S mammalian two-hybrid NR2E3-NCOR, luciferase luminescence; inhibition, % at 3.98 µM; 2,300 tested, 51% active; AID 624378;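 active = average inhibition above a cutoff equal to the mean inhibition of all tested compounds plus one SD, cut at about 70% in these data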;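 note: 0% = DMSO in NR2E3 cells and 100% = DMSO in cells lacking NR2E3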
GAL4-VP16 luc = reduces GAL4-VP16 reporter signal in NR2E3 counterscreen | 2,300 tested, 29% active | CHO-S GAL4-VP16 luciferase reporter, luminescence | inhibition, % at 3.98 µM | shares compounds with NR2E3 ag-2;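 active = mean inhibition above a cutoff equal to the average over all tested compounds plus one standard deviation, cut at about 70% in these data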;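 note: luciferase from a UAS reporter driven by GAL4-VP16 transactivation; 0% = DMSO with VP16-transfected cells and 100% = DMSO with cells lacking VP16; higher means less reporter light so more repression of VP16 activity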
* marks the source's active call; other numbers are inactive results; . = no result shown.

SMILES	GalR3 antag	Jurkat NFkB inh	GASC-1 inh	NR2E3 ag-1	697 NFkB inh	NR2E3 ag-2	NR2E3 ag conf	GAL4-VP16 luc
CC(=NNC(=S)N1CC2CCC(CC2)C1)c1cccc(C)n1	3	.	.	.	.	12	.	.
CC(=O)c1ccc(NC(=O)C(C)OC(=O)c2ccc(NS(=O)(=O)c3ccc(F)c(F)c3)cc2)cc1 (configuration not stated)	-5	2	-1	3	8	-2	.	.
CC(OC(=O)Cn1cnc2c1c(=O)n(C)c(=O)n2C)C(=O)Nc1ccc(Cl)cc1 (configuration not stated)	-3	-14	-2	1	-24	1	.	.
Cc1cc(NC2CCCCC2)nc(NCc2ccccc2)n1	-6	46	6	2	-22	75*	92*	76*
Cc1ccc(NS(=O)(=O)c2ccc(C3CCCCC3)cc2)cc1	-1	8	47	0	-26	77*	94*	70
O=C(CSc1nnnn1-c1ccc(O)cc1)Nc1ccc(N2CCOCC2)c(Cl)c1	-3	-8	-2	3	-6	98*	98*	32
NC(=O)c1ccc(NC(=O)c2ccc(CN3CCOCC3)cc2)cc1	-3	-9	-8	4	-23	2	.	.
O=C(Nc1cccc(C(F)(F)F)c1)c1cccc2c(-c3cccnc3)coc12	.	.	.	.	.	-59	.	.
COc1cc2c(cc1OC)C(C)N(C(=O)C1=NN(c3cccc(C)c3)C(=O)CC1)CC2 (configuration not stated)	-2	13	10	-1	-12	-4	.	.
Cc1c(C)n2c(SCC(=O)Nc3cccc4ccccc34)nnc2[nH]c1=O	3	6	-4	0	1	-23	.	.
C=C1C(=O)C23C(O)C1CCC2C12CCCC(C)(COC(C)=O)C1C(O)C3(O)OC2 (configuration not stated)	1	.	.	.	.	91*	-6	-34
O=[N+]([O-])c1ccc(Oc2ccc(S(=O)(=O)Nc3ccccc3)cc2)cc1	.	2	18	0	-27	58	99*	79*
COc1ccc2c(c1)c(=O)c(C(=O)O)c(-c1ccc3c(c1)OCO3)n2C	4	0	4	-1	22	8	.	.
CCOC(=O)[C@]12CCCC=C1N(Cc1ccccc1)C(=O)[C@H](CC(=O)N1CCN(C(=O)c3ccco3)CC1)C2	-7	.	.	.	.	.	.	.
CCC(=O)c1ccc(OCC(O)CN2CCN(C(c3ccccc3)c3ccccc3)CC2)cc1 (configuration not stated)	-8	-17	19	2	-6	3	.	.
COc1ccc2oc(C(=O)OCC(=O)N3CCN(S(=O)(=O)c4ccccc4)CC3)c(C)c2c1	-3	1	1	-6	21	51	90*	71*
COc1cccc(CNC(=O)C2=C(C)C(=O)OC23CCC(C)CC3)c1 (configuration not stated)	-2	1	-1	0	-3	-2	.	.
O=C(NNC(=O)c1cccc(S(=O)(=O)N2CCc3ccccc32)c1)c1ccccc1	-4	.	13	.	.	53	80*	71*
O=C(Nc1nc(-c2ccccn2)cs1)Nc1ccc(F)cc1F	-6	-3	9	0	-63	70*	36	-20
O=C(O)Cc1csc(-c2ccccc2)n1	2	0	1	6	1	8	.	.
CCCCC(=O)N(C)c1c(C)nc2ccc(C(=O)NCCOc3ccc(OC)cc3)cn12	-7	.	.	.	.	-11	.	.
CN(Cc1ccccc1)C(=O)c1ccc(NC(=O)Cc2ccc(NC(=O)C3CCCN(S(=O)(=O)c4cccc([N+](=O)[O-])c4)C3)cc2)cc1 (configuration not stated)	-4	.	.	.	.	-3	.	.
CCN(CC)S(=O)(=O)c1ccc(C)c(NC(=O)CNc2cccc(S(=O)(=O)N3CCCC3)c2)c1	-2	2	-8	2	-41	0	.	.
